Data reported in ChEMBL document CHEMBL1123837, “1-Amino-substituted 4-methyl-5H-pyrido[3',4':4,5]pyrrolo[3,2-c]pyridines: a new class of antineoplastic agents” (J Med Chem, 1987).
Activity calls are given as the source filed them. The calls are words filed in the database; no cut-off is given here.

Key:
Calf thymus DNA = assay: Binding affinity for DNA by ethidium bromide displacement assay; format: nucleic-acid assay; conditions: Bos taurus
Procedure, shortened: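 Competitive ethidium bromide displacement with calf thymus DNA at 10 µg/mL in 20 mM Na phosphate buffer, 0.1 M NaCl, 1 mM EDTA, pH 7.4. The apparent DNA affinity constant is given in 10^6 M^-1 ± standard deviation, from 6 values across two independent experiments.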

L1210 = assay: In vitro cytotoxicity against L1210 cells was determined after 48 hours of incubation; format: functional, Mus musculus; conditions: Mus musculus, L1210, 48 h; read-out: ID50 (the source's name)
Procedure, shortened: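 Exponentially growing L1210 cells were cultured in RPMI 1640 with 2 mM glutamine, penicillin/streptomycin and 10% fetal calf serum, under 5% CO2 at 37 °C. Drugs dissolved in distilled water were added to cells at 0.8 × 10^5 cells/mL for 48 h, then cells were counted. ID50 was estimated by regression of dose-response data, as the mean of two values from two independent experiments.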

Mus musculus [1] = assay: In vivo antitumor activity was determined against P388 leukemia cells expressed as treated/control at the dose of 10 mg/kg; format: functional
Procedure, shortened: (§1)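 Following NCI protocols, 10^6 viable P388 leukemia cells were inoculated ip on day 0 into male or female CDF1 hybrid mice, 10 per test group. Compounds in distilled water were given ip (0.1 mL/10 g body weight) at various doses on days 1–5. T/C = median survival day of treated / median survival day of negative controls × 100.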

Mus musculus [2] = assay: In vivo antitumor activity was determined against P388 leukemia cells expressed as treated/control at the dose of 20 mg/kg; format: functional; procedure, shortened: as §1
Mus musculus [3] = assay: In vivo antitumor activity was determined against P388 leukemia cells expressed as treated/control at the dose of 40 mg/kg; format: functional; procedure, shortened: as §1
Mus musculus [4] = assay: In vivo antitumor activity was determined against P388 leukemia cells expressed as treated/control at the dose of 80 mg/kg; format: functional; procedure, shortened: as §1
Mus musculus [5] = assay: In vivo antitumor activity was determined against P388 leukemia cells expressed as treated/control at the dose of (1.25-20)mg/kg; IA = Inactive; format: functional, organism-based; procedure, shortened: as §1
Mus musculus [6] = assay: In vivo antitumor activity was determined against P388 leukemia cells expressed as treated/control at the dose of (5-100)mg/kg (nontoxic at highest dose tested.); IA = Inactive; format: functional, organism-based; procedure, shortened: as §1
Mus musculus [7] = assay: In vivo antitumor activity was determined against P388 leukemia cells expressed as treated/control at the dose of 40 mg/kg; T = toxic at this dose; format: organism-based; parameters: dose 40 mg/kg; procedure, shortened: as §1
Mus musculus [8] = assay: In vivo antitumor activity was determined against P388 leukemia cells expressed as treated/control at the dose of (2.5-20)mg/kg; IA = Inactive; format: functional, organism-based; procedure, shortened: as §1
Mus musculus [9] = assay: In vivo antitumor activity was determined against P388 leukemia cells expressed as treated/control at the dose of 50 mg/kg; format: functional; procedure, shortened: as §1
Mus musculus [10] = assay: In vivo antitumor activity was evaluated on L1210 leukemia model and percent of treated/control of tumor cells was determined at 1.25 mg/kg dosage concentration; format: functional
Procedure, shortened: as §1, with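 “10^5” for “10^6”, “L1210” for “P388”, “dosed” for “given”, “daily” for “at various doses”, “treated mice” for “treated”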

Mus musculus [11] = assay: In vivo antitumor activity was evaluated on L1210 leukemia model and percent of treated/control of tumor cells was determined at 10 mg/kg dosage concentration; format: functional
Procedure, shortened: as §1, with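 “10^5” for “10^6”, “L1210” for “P388”, “dosed” for “given”, “daily” for “at various doses”, “treated mice” for “treated”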

Mus musculus [12] = assay: In vivo antitumor activity was evaluated on L1210 leukemia model and percent of treated/control of tumor cells was determined at 2.5 mg/kg dosage concentration.; format: functional
Procedure, shortened: as §1, with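 “10^5” for “10^6”, “L1210” for “P388”, “dosed” for “given”, “daily” for “at various doses”, “treated mice” for “treated”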

Mus musculus [13] = assay: In vivo antitumor activity was evaluated on L1210 leukemia model and percent of treated/control of tumor cells was determined at 20 mg/kg dosage concentration; format: functional
Procedure, shortened: (§2)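 L1210 leukemia, 10^5 viable cells inoculated ip on day 0 into CDF1 hybrid male or female mice, 10 mice per group. Compounds were given ip in distilled water (0.1 mL/10 g body weight) on days 1-5. Vehicle controls were treated the same way. NCI protocols were followed. T/C = median survival day of treated mice / median survival day of vehicle controls × 100.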

Mus musculus [14] = assay: In vivo antitumor activity was evaluated on L1210 leukemia model and percent of treated/control of tumor cells was determined at 40 mg/kg dosage concentration; format: functional
Procedure, shortened: as §1, with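 “10^5” for “10^6”, “L1210” for “P388”, “dosed” for “given”, “daily” for “at various doses”, “treated mice” for “treated”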

Mus musculus [15] = assay: In vivo antitumor activity was evaluated on L1210 leukemia model and percent of treated/control of tumor cells was determined at 50 mg/kg dosage concentration; format: functional
Procedure, shortened: as §1, with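 “10^5” for “10^6”, “L1210” for “P388”, “dosed” for “given”, “daily” for “at various doses”, “treated mice” for “treated”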

Mus musculus [16] = assay: In vivo antitumor activity was evaluated on L1210 leukemia model and percent of treated/control of tumor cells was determined at 5 mg/kg dosage concentration; format: functional
Procedure, shortened: as §1, with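 “10^5” for “10^6”, “L1210” for “P388”, “dosed” for “given”, “daily” for “at various doses”, “treated mice” for “treated”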

Mus musculus [17] = assay: In vivo antitumor activity was determined against P388 leukemia cells expressed as number of animals survived; format: functional
Procedure, shortened: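 P388 leukemia, 10^6 viable cells inoculated ip on day 0 into CDF1 hybrid male or female mice, 10 mice per group. Compounds were given ip in distilled water (0.1 mL/10 g body weight) at various doses on days 1-5. Vehicle controls were treated the same way. NCI protocols were followed.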

Mus musculus [18] = assay: In vivo antitumor activity was evaluated on L1210 leukemia model and number of survivors (animals) was determined at 1.25 mg/kg dosage concentration; number of survivors given as 0/10; format: functional; procedure, shortened: as §2
Mus musculus [19] = assay: In vivo antitumor activity was evaluated on L1210 leukemia model and number of survivors (animals) was determined at 10 mg/kg dosage concentration; number of survivors given as 3/10; format: functional; procedure, shortened: as §2
Mus musculus [20] = assay: In vivo antitumor activity was evaluated on L1210 leukemia model and number of survivors (animals) was determined at 2.5 mg/kg dosage concentration; number of survivors given as 0/10; format: functional; procedure, shortened: as §2
Mus musculus [21] = assay: In vivo antitumor activity was evaluated on L1210 leukemia model and number of survivors (animals) was determined at 20 mg/kg dosage concentration; number of survivors given as 0/10; format: functional; procedure, shortened: as §2
Mus musculus [22] = assay: In vivo antitumor activity was evaluated on L1210 leukemia model and number of survivors (animals) was determined at 40 mg/kg dosage concentration; number of survivors given as 0/10; format: functional; procedure, shortened: as §2
Mus musculus [23] = assay: In vivo antitumor activity was evaluated on L1210 leukemia model and number of survivors (animals) was determined at 50 mg/kg dosage concentration; number of survivors given as 0/10; format: functional; procedure, shortened: as §2
Mus musculus [24] = assay: In vivo antitumor activity was evaluated on L1210 leukemia model and number of survivors (animals) was determined at 5 mg/kg dosage concentration; number of survivors given as 0/10; format: functional; procedure, shortened: as §2
Mus musculus [25] = assay: In vivo antitumor activity was evaluated on L1210 leukemia model and weight change in tumors was determined at 50 mg/kg dosage concentration; format: functional
Mus musculus [26] = assay: In vivo antitumor activity was evaluated on L1210 leukemia model and weight change in tumors was determined at 5 mg/kg dosage concentration; format: functional
Mus musculus [27] = assay: In vivo antitumor activity was evaluated on L1210 leukemia model and weight change in tumors was determined at 40 mg/kg dosage concentration; format: functional
Mus musculus [28] = assay: In vivo antitumor activity was evaluated on L1210 leukemia model and median survival day was determined at 1.25 mg/kg dosage concentration; format: functional; procedure, shortened: as §2
Mus musculus [29] = assay: In vivo antitumor activity was evaluated on L1210 leukemia model and median survival day was determined at 10 mg/kg dosage concentration; format: functional; procedure, shortened: as §2
Mus musculus [30] = assay: In vivo antitumor activity was evaluated on L1210 leukemia model and median survival day was determined at 2.5 mg/kg dosage concentration.; format: functional; procedure, shortened: as §2
Mus musculus [31] = assay: In vivo antitumor activity was evaluated on L1210 leukemia model and median survival day was determined at 20 mg/kg dosage concentration; format: functional; procedure, shortened: as §2
Mus musculus [32] = assay: In vivo antitumor activity was evaluated on L1210 leukemia model and median survival day was determined at 40 mg/kg dosage concentration; format: functional; procedure, shortened: as §2
Mus musculus [33] = assay: In vivo antitumor activity was evaluated on L1210 leukemia model and median survival day was determined at 50 mg/kg dosage concentration; format: functional; procedure, shortened: as §2
Mus musculus [34] = assay: In vivo antitumor activity was evaluated on L1210 leukemia model and weight change in tumors was determined at 1.25 mg/kg dosage concentration; format: functional
Mus musculus [35] = assay: In vivo antitumor activity was evaluated on L1210 leukemia model and weight change in tumors was determined at 10 mg/kg dosage concentration; format: functional
Mus musculus [36] = assay: In vivo antitumor activity was evaluated on L1210 leukemia model and weight change in tumors was determined at 2.5 mg/kg dosage concentration.; format: functional
Mus musculus [37] = assay: In vivo antitumor activity was evaluated on L1210 leukemia model and weight change in tumors was determined at 20 mg/kg dosage concentration; format: functional
Mus musculus [38] = assay: In vivo antitumor activity was evaluated on L1210 leukemia model and median survival day was determined at 5 mg/kg dosage concentration; format: functional; procedure, shortened: as §2

CCNCCCNc1ncc(C)c2c1c1cnccc1n2C
K aff (Calf thymus DNA): 50000 M⁻¹ | IC50 (L1210): 3.8 µM | T/C (Mus musculus [1]): 127 | T/C (Mus musculus [2]): 145 | T/C (Mus musculus [3]): 138 | T/C (Mus musculus [4]): 149

CCCN(CCC)CCCNc1[nH]cc(C)c2nc3ccncc3c1-2
K aff (Calf thymus DNA): 8000 M⁻¹ | IC50 (L1210): 3.3 µM | T/C (Mus musculus [5]): inactive

CCN(CC)CCCCNc1ncc(C)c2c1c1cnccc1n2C
K aff (Calf thymus DNA): 40000 M⁻¹ | T/C (Mus musculus [6]): inactive

CCN(CC)CCNc1[nH]cc(C)c2nc3ccncc3c1-2
K aff (Calf thymus DNA): 12000 M⁻¹ | IC50 (L1210): 19.5 µM | T/C (Mus musculus [7]): Toxic | T/C (Mus musculus [8]): inactive

Cc1c[nH]c(NCCCN(C)C)c2c3cnccc3nc1-2
K aff (Calf thymus DNA): 20000 M⁻¹ | IC50 (L1210): 0.16 µM | T/C (Mus musculus [1]): 156 | T/C (Mus musculus [2]): 186 | T/C (Mus musculus [3]): 184 | T/C (Mus musculus [9]): 181 | T/C (Mus musculus [10]): 127.5% | T/C (Mus musculus [11]): 177% | T/C (Mus musculus [12]): 140% | T/C (Mus musculus [13]): 169.5% | T/C (Mus musculus [14]): 100% | T/C (Mus musculus [15]): 89% | T/C (Mus musculus [16]): 152% | Survivors (Mus musculus [17]): 1 | Survivors (Mus musculus [18]): 0 | Survivors (Mus musculus [19]): 3 | Survivors (Mus musculus [20]): 0 | Survivors (Mus musculus [21]): 0 | Survivors (Mus musculus [22]): 0 | Survivors (Mus musculus [23]): 0 | Survivors (Mus musculus [24]): 0 | Weight changes (Mus musculus [25]): -2.4 g | Weight changes (Mus musculus [26]): 0.3 g | Weight changes (Mus musculus [27]): -1.1 g | Median survival day (Mus musculus [28]): 11.75 | Median survival day (Mus musculus [29]): 16.25 | Median survival day (Mus musculus [30]): 12.9 | Median survival day (Mus musculus [31]): 15.6 | Median survival day (Mus musculus [32]): 9.25 | Median survival day (Mus musculus [33]): 8.2 | Weight changes (Mus musculus [34]): 0.3 g | Weight changes (Mus musculus [35]): 0.5 g | Weight changes (Mus musculus [36]): 0.3 g | Weight changes (Mus musculus [37]): -1.7 g | Median survival day (Mus musculus [38]): 14
